Screens as filed in PubChem.
Only some compounds are listed: those with a hit (about 3.5% of all), similar ones and a draw of the others.
RGS4 block: human RGS4 inhibition; P49798; HEK293 M3R/RGS4 inducible, Fluo-4 calcium flux; stronger effect = higher value; triggered by carbachol at its EC20; B-score at 10 µM; 310,000 compounds, 0.45% hits; AID 463165;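 active means B-score, a plate-corrected calcium signal, over three deviations above library mean, with baseline fluorescence within five deviations of library mean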;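 further: RGS4 expression induced by doxycycline in cells with stable M3 receptor; B-score is computed from the integrated fluorescence ratio over baseline after carbachol; higher B-score means a larger calcium signal and so more RGS4 inhibition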
Target sequence (P49798 whole entry, looked up): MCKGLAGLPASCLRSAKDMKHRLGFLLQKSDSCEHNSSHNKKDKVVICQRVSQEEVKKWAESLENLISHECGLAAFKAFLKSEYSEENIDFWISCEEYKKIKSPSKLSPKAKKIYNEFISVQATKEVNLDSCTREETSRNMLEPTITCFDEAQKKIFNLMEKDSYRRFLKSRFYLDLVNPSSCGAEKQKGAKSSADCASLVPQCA
MrgX1 ag: agonists of human MrgX1 receptor; 310,000 compounds, 0.44% hits; Q96LB2; B-score at 10 µM; MrgX1-HEK293 cells, Fluo-4 calcium fluorescence, agonist mode; stronger effect = higher value;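 active means calcium response B-score plate-corrected fluorescence ratio at least 3 library SD, with starting fluorescence B-score inside 5 SD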
Target sequence (Q96LB2 whole entry, looked up): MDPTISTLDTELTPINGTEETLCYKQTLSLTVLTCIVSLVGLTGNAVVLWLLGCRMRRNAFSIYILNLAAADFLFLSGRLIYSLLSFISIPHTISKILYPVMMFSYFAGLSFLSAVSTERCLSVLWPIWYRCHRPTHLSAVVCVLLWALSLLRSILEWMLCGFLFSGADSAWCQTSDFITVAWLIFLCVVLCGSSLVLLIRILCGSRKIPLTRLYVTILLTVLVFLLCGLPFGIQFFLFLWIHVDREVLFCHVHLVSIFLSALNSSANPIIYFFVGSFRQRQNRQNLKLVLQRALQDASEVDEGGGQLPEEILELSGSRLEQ
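Material: MrgX1-expressing HEK293 cells; input: 15,000 cells per well; doses: test compound given as first of three sequential additions; schedule: overnight plating before 1 h dye loading; technique: Fluo-4 NW calcium-flux fluorescence, kinetic read; evaluation: baseline-normalised fluorescence change ratio, B-scored; control set: plate-wise positive and negative controls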
MrgX1 allo act: allosterically activates human MrgX1 receptor signaling; MrgX1-HEK293, Fluo-4 calcium flux, FDSS; stronger effect = higher value; B-score at 10 µM; Q96LB2; AID 588675; 310,000 compounds, 0.63% hits;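 active means plate-corrected calcium response at least 3 library SD above typical, normal starting fluorescence, not activating the receptor alone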;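 further: compound read alongside a low EC10 to EC30 dose of BAM8-22 agonist; peak minus trough fluorescence over baseline measured at the second addition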
RGS4 act: RGS4 potentiation or activation; AID 463111; B-score at 10 µM; HEK293 M3R/inducible RGS4, carbachol calcium flux Fluo4; stronger effect = lower value; 310,000 compounds, 0.92% hits;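 active means B-score of the integrated calcium signal more than 4 SD below the library mean, with starting fluorescence not abnormally high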;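 further: negative B-score means reduced calcium response which marks RGS4 activation or potentiation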
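Assay system: HEK293 FlpIn-TREx cells, stable M3R, doxycycline-inducible RGS4 / Probe or stimulus: carbachol, ECmax concentration / Times: overnight RGS4 induction, 30 min dye load 37 °C, 20 min compound RT / Signal: kinetic calcium fluorescence imaging with Fluo4-AM dye, 2 µM / Measure: Agonist-evoked peak-minus-minimum fluorescence over baseline, integrated ratio, B score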
MrgX1 antag: blocks BAM8-22 activation of human MrgX1 receptor | B-score at 10 µM | MRGX1-HEK293 calcium flux, Fluo-4, BAM8-22 antagonism; stronger effect = lower value | 310,000 compounds, 1.3% hits;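 active means calcium-response B-score plate-corrected more than 3 library SD below zero, starting fluorescence within 5 deviations, no agonist response on first addition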;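 further: peak minus trough fluorescence over baseline after final BAM8-22 challenge near maximal dose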
Starred values were filed as active, the others as inactive; i = inactive; / = no result shown.

SMILES | RGS4 block | MrgX1 ag | MrgX1 allo act | RGS4 act | MrgX1 antag
Cc1c(CCOC(=O)C23CC4CC(CC(C)(C4)C2)C3)sc[n+]1CC(=O)c1ccccc1 | i | i | i | i | i
O=C(O)/C=C/C(=O)NC1CC1 | i | i | i | i | i
Cc1cccc(NC2=Nc3ccccc3N3C2=Nc2c(c(C)nn2-c2ccccc2)C3c2ccc(O)c(O)c2)c1 (centres undefined) | i | i | i | i | i
CCc1ccc(S(=O)(=O)/N=C2/C=C(Sc3ncn[nH]3)C(=O)c3ccccc32)cc1 | / | i | 7* | / | i
Cc1nc(NC(=O)CSc2nnc(-c3ccccc3)c(-c3ccccc3)n2)c(Cl)cc1Cl | i | i | i | -7.2* | i
NS(=O)(=O)c1ccc(CNC(=O)C(c2ccccc2)c2ccccc2)cc1 | i | i | i | i | i
Cc1ccc(C)c(OCc2cc(C(=O)N3CCc4sccc4C3)no2)c1 | i | i | i | i | i
O=c1c2ccccc2nc2c3ccccc3c3nncn3n12 | i | / | / | i | /
O=C(NC(=S)NCc1ccccc1)c1cccs1 | i | i | i | i | i
Cc1noc(C)c1COC(=O)c1ccc(S(=O)(=O)N2CCCCC2)cc1 | i | i | i | i | i
Cc1ccc(OCC(=O)Nc2cccnc2Cl)cc1C | i | i | i | i | i
O=C(CCC(=O)OCC(=O)c1ccc(Cl)cc1Cl)Nc1cccc2cccnc12 | i | i | i | i | -8.4*
COC(=O)c1cccc(NC(=O)CN2CCc3ccccc3C2)c1 | i | i | i | i | i
CC(OC(=O)c1ccc(=O)n(Cc2ccccc2)n1)C(=O)Nc1cccc(Cl)c1 (centres undefined) | i | i | i | i | -5.3*
O=C(NNS(=O)(=O)c1ccc(F)cc1)C1CCN(Cc2cccc(F)c2)CC1 | i | i | i | -7.3* | i
O=C(/C=C/c1cccc(Br)c1)c1ccc2c(c1)OCO2 | i | i | 8.3* | i | i
COc1cccc(/C=C(\C#N)c2nc3ccccc3[nH]2)c1OCC(=O)O | i | i | i | i | i
Cc1cc(Cl)c2oc(C(=O)N(C)Cc3nccn3C)c(C)c2c1 | i | / | / | i | /
COc1ccccc1NC(=O)CCC(=O)N(Cc1ccc(OC)c(OC)c1)c1nccs1 | i | i | i | i | -7.4*
CCNC(=S)N/N=C(\C)c1ccc2c(c1)OCCO2 | i | i | i | i | -6.5*
Cc1ccc(S(=O)(=O)Nc2c(NC3CCCCC3)c3ccccc3oc2=O)c(C)c1 | i | i | i | i | i
O=C1/C(=C\c2cccc([N+](=O)[O-])c2O)SC(=S)N1Cc1ccccc1 | i | i | i | i | -8*
O=C(c1nc2ccccc2s1)N1CCN(c2ccccn2)CC1 | / | i | i | / | i
CCOC(=O)c1c(NC(=O)CSc2nnc(-c3cccc(C)c3)n2CC)sc(C(C)=O)c1C | i | i | i | -7* | i
CCCOc1ccc(/C=C2/C(=O)ON=C2C)cc1Cl | i | i | i | i | i
SMILES | RGS4 block | MrgX1 ag | MrgX1 allo act | RGS4 act | MrgX1 antag
COC(=O)c1cnn(-c2ccccc2)c1N | i | i | i | i | i
CC(=O)N1CN(Cc2ccccn2)Cc2c1sc1c2CCCC1 | i | i | i | i | i
CCCCC(=O)NC(=S)NNC(=O)CCc1ccccc1 | i | 49* | i | i | i
CC(/C=N/NC(=O)c1ccc2nc(C)[nH]c2c1)=C\c1ccccc1 | i | i | 6.7* | i | i
CCOc1ccc(CN2CCCC(CO)(Cc3ccccc3F)C2)cc1 (centres undefined) | i | 64* | i | i | i
Cc1ccc(C(=O)c2no[n+]([O-])c2C(=O)c2ccc(C)cc2)cc1 | i | 31* | i | -8.8* | i
CCOC(=O)c1c(/N=C/c2ccc(OC)cc2O)sc2c1CCN(C)C2 | i | i | i | i | -4.8*
NNC(=O)c1ccc(CSc2cccc3cccnc23)cc1 | i | i | i | i | -4.6*
Cc1cc(=O)oc2c(C)c(OC(C)C(=O)NCc3ccccn3)ccc12 (centres undefined) | i | i | i | i | i
COc1ccc(OC)c(CNc2ncc(-c3cccc([N+](=O)[O-])c3)n2C)c1 | i | i | i | -7* | i
CC(C(=O)NCCc1ccc(F)cc1)N1CCN(Cc2ccccc2)CC1 (centres undefined) | i | i | i | i | i
O=c1c(-c2ccccc2)c(-c2ccccc2)oc2cc(O)cc(O)c12 | i | i | i | i | i
Nc1cc(=O)[nH]c(SCC(=O)Nc2cccc(Cl)c2)n1 | i | i | i | i | i
CN(C)/C=C1\SC(=S)N(c2ccc(F)cc2)C1=O | i | i | i | i | i
Clc1ccccc1/C=N/c1cc(-c2ccccc2)nn1-c1ccccc1 | i | i | i | i | -4.9*
CC(=O)NC1=NC(=O)/C(=C/c2cc(C)n(-c3ccc(NC(C)=O)cc3)c2C)S1 | i | i | i | i | -4.5*
Cc1ccc(S(=O)(=O)N2CCOC2CNC(=O)C(=O)NCc2ccccn2)cc1 (centres undefined) | i | i | i | i | i
COc1ccc(CC(=O)Nc2cccc(/C(C)=N/NC(=O)C3(C)CC3(Br)Br)c2)cc1 (centres undefined) | i | i | i | -9.3* | i
O=C(Cc1ccc(F)cc1)Nc1nc(-c2ccc(F)c(F)c2)cs1 | i | i | i | i | i
Cc1ccc(-c2nc3ccccn3c2Nc2ccccc2)o1 | i | i | i | i | i
COc1ccc(/C=C/C(=O)Oc2cccc(/C=N/NC(=O)c3cccc(F)c3)c2)cc1 | i | i | i | i | i
